Nine molecules from ChEMBL document CHEMBL3864185, “Identification of N-(2-Phenoxyethyl)imidazo[1,2-a]pyridine-3-carboxamides as New Antituberculosis Agents” (ACS Med Chem Lett, 2016) can be followed below.

In brackets after ≈: the same amount, converted by molar mass.

Test [1] deals with Mycobacterium tuberculosis. In words: Antimycobacterial activity against isoniazid/rifampicin-resistant Mycobacterium tuberculosis isolate 11168 after 7 days by microplate alamar blue assay. Format: functional. To be noted: isolate 11168, 168 h. Summed up: (§1)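 Microplate Alamar Blue Assay against clinical MDR M. tuberculosis isolates 11168 and 9160, both resistant to isoniazid and rifampicin. Read-out was fluorescence. MIC was the lowest concentration that reduced fluorescence by >90% versus the mean of replicate bacterium-only controls.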

In test [2] the test system is Mycobacterium tuberculosis. As to the kind of experiment: Antimycobacterial activity against isoniazid/rifampicin-resistant Mycobacterium tuberculosis isolate 9160 after 7 days by microplate alamar blue assay. Format: functional. To be noted: isolate 9160, 168 h. The method in brief:
as §1

With `Cc1ccc2nc(C)c(C(=O)NCCOc3ccc(Cl)cc3)n2c1`, the figures for the MIC in test [1] and in test [2] were 0.025 µg/mL (≈ 0.0727 µM) and 0.028 µg/mL (≈ 0.0814 µM), respectively.

In the case of `Cc1cccc(OCCNC(=O)c2c(C)nc3ccc(C)cn23)c1`, the MIC was found to be 0.026 µg/mL (≈ 0.0804 µM) in test [1] and 0.033 µg/mL (≈ 0.102 µM) in test [2].

With `Cc1ccc2nc(C)c(C(=O)NCCOc3ccc(Br)cc3)n2c1`, the figures for the minimum inhibitory concentration (MIC) in test [1] and in test [2] were 0.036 µg/mL (≈ 0.0927 µM) and 0.051 µg/mL (≈ 0.131 µM), respectively.

Regarding `COc1cccc(OCCNC(=O)c2c(C)nc3ccc(C)cn23)c1`, the MIC in test [1] amounted to 0.029 µg/mL (≈ 0.0854 µM); in test [2] it was 0.035 µg/mL (≈ 0.103 µM).

For the molecule `Cc1ccc2nc(C)c(C(=O)NCCOc3ccccc3C)n2c1`, the minimal inhibitory concentration (MIC) in test [1] came out at 0.036 µg/mL (≈ 0.111 µM); in test [2] it was 0.05 µg/mL (≈ 0.155 µM).

Turning to `COc1ccc(OCCNC(=O)c2c(C)nc3ccc(C)cn23)cc1`, the minimum inhibitory concentration (MIC) in test [1] turned out to be 0.026 µg/mL (≈ 0.0766 µM); in test [2], 0.034 µg/mL (≈ 0.1 µM).

As for `Cc1ccc2nc(C)c(C(=O)NCCOc3ccccc3)n2c1`, the MIC came to 0.03 µg/mL (≈ 0.097 µM) in test [1] and 0.047 µg/mL (≈ 0.152 µM) in test [2].

For the molecule `NNC(=O)c1ccncc1` [ISONIAZID], the minimal inhibitory concentration (MIC) in test [1] and in test [2] was > 40 µg/mL throughout.

For `CO[C@H]1/C=C/O[C@@]2(C)Oc3c(C)c(O)c4c(O)c(c(/C=N/N5CCN(C)CC5)c(O)c4c3C2=O)NC(=O)/C(C)=C\C=C\[C@H](C)[C@H](O)[C@@H](C)[C@@H](O)[C@@H](C)[C@H](OC(C)=O)[C@@H]1C` [RIFAMPIN], the minimal inhibitory concentration (MIC) in test [1] amounted to 36.9 µg/mL (≈ 44.8 µM); in test [2], 38.6 µg/mL (≈ 47 µM).
